The source of these data is ChEMBL document CHEMBL3232873, “Development of a bioavailable μ opioid receptor (MOPr) agonist, δ opioid receptor (DOPr) antagonist peptide that evokes antinociception without development of acute tolerance” (J Med Chem, 2014).

Activity calls are given as the source filed them. *1 amine or outer side, *2 acyl side, *3 side chain or, on linkers, in order; H or OH if unused. Where a SMILES comes first, the peptide text is derived from it. Bridges are numbered along the chain shown (N, C = ends). [ ]: non-standard residue; d: D form. The star is where a group is joined. βGlc = OC[C@H]1O[C@@H](*)[C@H](O)[C@@H](O)[C@@H]1O; Dmt = Cc1cc(O)cc(C)c1C[C@H](N)C(=O)O; dPen = CC(C)(S)[C@@H](N)C(=O)O; Aic = NC1(C(=O)O)Cc2ccccc2C1; CH2CH2 = C(C[*:2])[*:1]

Assay [1] addresses Kappa-type opioid receptor (Homo sapiens) (UniProt P41145). The assay is described as follows: Agonist activity at human kappa opioid receptor expressed in rat C6 cells assessed as stimulation of [35S]-GTPgammaS binding after 1 hr by GF/C filters relative to control. It is filed as functional, cell-based. (GTPγS resists hydrolysis and so accumulates on activated G proteins.)
The target of assay [2] is Delta-type opioid receptor (Rattus norvegicus) (UniProt P33533). The assay is described as follows: Agonist activity at rat delta opioid receptor expressed in rat C6 cells assessed as stimulation of [35S]-GTPgammaS binding after 1 hr by GF/C filters relative to control. It is filed as functional, cell-based. The procedure, abridged:
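Membranes (10–20 μg protein) from C6 glioma cells stably expressing rat DOPr, incubated 1 h at room temperature in 50 mM Tris-HCl, 100 mM NaCl, 5 mM MgCl2, pH 7.4, with 0.1 nM [35S]GTPγS, 30 μM GDP and varied peptide concentrations. GF/C filtration, scintillation counting. […] At least three assays in duplicate.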

Assay [3] has as its system Mus musculus. The assay is described as follows: Antinociceptive effect in C57BL/6 mouse assessed as tail withdrawal latency at 10 mg/kg, ip measured between 30 and 60 mins by warm water tail withdrawal assay relative to 20 secs cutoff time. Type of assay: functional, organism-based. On the set-up: dose 10 mg/kg.
Assay [4] relates to Mus musculus. In words: Antinociceptive effect in C57BL/6 mouse assessed as maximum effect at 10 mg/kg, ip after 30 mins by acute tolerance/warm water tail withdrawal assay. It is filed as functional, organism-based. On the set-up: dose 10 mg/kg. The essentials:
(§1)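 Separate groups of C57BL/6 mice got ip saline or 10 mg/kg compound after baseline, with 50 °C tail-withdrawal latency (20 s cutoff) at 15, 30, 45, 60 and 90 min. At 90–120 min all mice received 10 mg/kg ip, read at 15, 30, 60 and 90 min. AUC over baseline was computed per mouse and averaged by group; naive and pretreated groups compared by t-test.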

The test system of assay [5] is Mus musculus. In words: Antinociceptive effect in C57BL/6 mouse assessed as maximum effect at 10 mg/kg, ip after 90 mins followed by treated with second dose measured up to 200 mins by acute tolerance/warm water tail withdrawal assay. It is filed as functional, organism-based. On the set-up: dose 10 mg/kg. The procedure, abridged:
as §1

Assay [6] concerns Mus musculus. The assay is described as follows: Antinociceptive effect in C57BL/6 mouse assessed as tail withdrawal latency at 10 mg/kg, ip by warm water tail withdrawal assay in presence of 3.2 mg/kg, ip naltrexone nonselective opioid antagonist. Type of assay: functional, organism-based. The procedure, abridged: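 C57BL/6 mice, both sexes. Saline or 3.2 mg/kg naltrexone ip 30 min before 10 mg/kg test compound ip, all in saline. Tail-withdrawal latency in 50 °C water (20 s cutoff) read 30 min after pretreatment and 30 min after test injection.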

Assay [7] relates to Mus musculus. In words: Antinociceptive effect in C57BL/6 mouse assessed as maximum effect at 10 mg/kg, ip after 90 mins by acute tolerance/warm water tail withdrawal assay. Type of assay: functional, organism-based. Set-up: dose 10 mg/kg. The procedure, abridged: as §1
Assay [8] deals with Mus musculus. In words: Antinociceptive effect in C57BL/6 mouse assessed as tail withdrawal latency at 10 mg/kg, ip by warm water tail withdrawal assay relative to 20 secs cutoff time. It is filed as functional. The conditions noted are these: route intraperitoneal. The procedure, abridged:
(§2)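 Adult male and female C57BL/6 mice (20–35 g, 8–16 weeks). Saline ip, then baseline latency 30 min later. Cumulative ip doses in saline were given at 30 min intervals, with latency read 30 min after each dose. Tail tip (2–3 cm) placed in 50 °C water; withdrawal or flick latency recorded, 20 s cutoff.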

For assay [9], the species on record is Mus musculus. The assay is described as follows: Antinociceptive effect in C57BL/6 mouse assessed as tail withdrawal latency by warm water tail withdrawal assay relative to 20 secs cutoff time. Type of assay: functional, organism-based. The essentials:
as §2

Assay [10] concerns the target Delta-type opioid receptor (Rattus norvegicus) (UniProt P33533). The assay is described as follows: Antagonist activity at rat delta opioid receptor expressed in rat C6 cells assessed as [35S]-GTPgammaS binding after 1 hr by GF/C filters. It is filed as functional, cell-based. The procedure, abridged:
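Membranes (10–20 μg protein/well) from C6 glioma cells stably expressing rat DOPr were incubated 1 h at room temperature in 50 mM Tris-HCl, 100 mM NaCl, 5 mM MgCl2, pH 7.4, with 0.1 nM [35S]GTPγS and 30 μM GDP. Bound label was filtered, washed 10× with cold buffer, and scintillation-counted. Ke was derived by formula using a single peptide concentration. Mean ± SEM, ≥3 assays in duplicate.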

Assay [11] addresses Mu-type opioid receptor (Rattus norvegicus) (UniProt P33535). The assay is described as follows: Agonist activity at rat mu opioid receptor expressed in rat C6 cells assessed as stimulation of [35S]-GTPgammaS binding after 1 hr by GF/C filters relative to control. It is filed as functional, cell-based. The procedure, abridged:
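C6 glioma membranes (rat MOPr, stable; 10–20 μg protein) incubated 1 h at room temperature in 50 mM Tris-HCl, 100 mM NaCl, 5 mM MgCl2, pH 7.4, with 0.1 nM [35S]GTPγS, 30 μM GDP and varying peptide concentrations. GF/C filtration, counting. […] EC50 and maximum from nonlinear regression. At least three assays in duplicate.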

Chain of Delta-type opioid receptor (Rattus norvegicus) (P33533 whole entry): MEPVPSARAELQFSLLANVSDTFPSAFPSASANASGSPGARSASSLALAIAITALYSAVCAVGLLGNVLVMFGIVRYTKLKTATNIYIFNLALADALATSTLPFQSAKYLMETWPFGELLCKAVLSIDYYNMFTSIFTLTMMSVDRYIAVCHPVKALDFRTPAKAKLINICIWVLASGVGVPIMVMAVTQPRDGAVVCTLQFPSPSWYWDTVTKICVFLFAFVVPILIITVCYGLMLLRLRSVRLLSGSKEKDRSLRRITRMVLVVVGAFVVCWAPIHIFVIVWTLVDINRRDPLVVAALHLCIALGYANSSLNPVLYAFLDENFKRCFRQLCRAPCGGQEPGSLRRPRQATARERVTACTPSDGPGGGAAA
Chain of Kappa-type opioid receptor (Homo sapiens) (P41145 whole entry): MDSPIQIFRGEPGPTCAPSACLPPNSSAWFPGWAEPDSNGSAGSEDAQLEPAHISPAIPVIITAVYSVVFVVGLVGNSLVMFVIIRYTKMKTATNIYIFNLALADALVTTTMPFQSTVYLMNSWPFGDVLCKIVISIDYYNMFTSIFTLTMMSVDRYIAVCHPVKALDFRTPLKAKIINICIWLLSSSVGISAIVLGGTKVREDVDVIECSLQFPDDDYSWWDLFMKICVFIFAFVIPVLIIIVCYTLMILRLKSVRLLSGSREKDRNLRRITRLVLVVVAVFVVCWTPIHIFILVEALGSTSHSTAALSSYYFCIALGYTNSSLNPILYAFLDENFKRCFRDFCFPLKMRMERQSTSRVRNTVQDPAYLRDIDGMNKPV
Chain of Mu-type opioid receptor (Rattus norvegicus) (P33535 whole entry): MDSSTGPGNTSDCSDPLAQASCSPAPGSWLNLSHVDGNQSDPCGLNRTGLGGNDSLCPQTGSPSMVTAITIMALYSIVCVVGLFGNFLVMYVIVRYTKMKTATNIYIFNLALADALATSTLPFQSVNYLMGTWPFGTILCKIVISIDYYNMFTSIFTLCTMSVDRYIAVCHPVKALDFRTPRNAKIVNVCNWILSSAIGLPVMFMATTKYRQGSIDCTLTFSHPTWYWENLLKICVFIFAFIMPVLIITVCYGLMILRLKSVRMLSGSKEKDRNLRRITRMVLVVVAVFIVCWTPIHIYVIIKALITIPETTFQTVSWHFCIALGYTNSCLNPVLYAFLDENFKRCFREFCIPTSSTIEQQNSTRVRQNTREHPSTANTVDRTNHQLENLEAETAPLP

Take `Cc1cc(O)cc(C)c1C[C@H](N)C(=O)N[C@@H]1CSCCSC(C)(C)[C@H](C(=O)N[C@@H](CO)C(N)=O)NC(=O)C2(Cc3ccccc3C2)NC1=O` (H-[Dmt][dC][Aic][dPen]S-NH2; linker 2-4 via CH2CH2): the Efficacy entry in assay [1] and in assay [2] was “inactive” in each case.

On to `Cc1cc(O)cc(C)c1C[C@H](N)C(=O)N[C@@H]1CSCCSC(C)(C)[C@H](C(=O)N[C@@H](CO[C@@H]2O[C@H](CO)[C@@H](O)[C@H](O)[C@H]2O)C(N)=O)NC(=O)C2(Cc3ccccc3C2)NC1=O` (H-[Dmt][dC][Aic][dPen]S(βGlc)-NH2; linker 2-4 via CH2CH2), for which the outcome in the assay on Mus musculus [3], with Mus musculus [4] and in the assay with Mus musculus [5] was Active. For the same molecule, the outcome in the assay on Mus musculus [6] and in the assay on Mus musculus [7] was inactive. The Efficacy result in [1] and in assay [2] was “inactive” throughout. The Activity in the assay with Mus musculus [8] was 80%; in the assay filed under Mus musculus [9], “Dose-dependent effect”. In addition, the Ke in assay [10] was determined as 6.1 nM.

Take `Cc1cc(O)cc(C)c1C[C@H](N)C(=O)N[C@@H]1CSCCSC(C)(C)[C@H](C(=O)O)NC(=O)C2(Cc3ccccc3C2)NC1=O` (H-[Dmt][dC][Aic][dPen]-OH; linker 2-4 via CH2CH2): the Efficacy in [11] is 59%. Besides, the Efficacy entry in [1] and in [2] was “inactive” throughout. Besides, the Ke in [10] is 4.4 nM.

In the case of `Cc1cc(O)cc(C)c1C[C@H](N)C(=O)N[C@@H]1CSCCSC(C)(C)[C@H](C(=O)N[C@@H](CO)C(=O)O)NC(=O)C2(Cc3ccccc3C2)NC1=O` (H-[Dmt][dC][Aic][dPen]S-OH; linker 2-4 via CH2CH2), the Efficacy result in assay [1] and in assay [2] was “inactive” throughout.
